Assay results as given in ChEMBL document CHEMBL1121573, “2-(Aminomethyl)phenols, a new class of saluretic agents. 1. Effects of nuclear substitution” (J Med Chem, 1980).
Where “and” joins values, the source holds several entries; their conditions need not be identical. Identical values can stand only once.

Legend:
Canis familiaris [1] = experiment: Compound administered intravenously was evaluated for salidiuretic activity measured as sodium ion excretion in Dog; Value ranges from 100-299; assay type: ADME, organism-based, Canis lupus familiaris, Urine; details: in vivo, iv
In short: (§1)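 Conditioned female mongrel dogs, postabsorptive, water-loaded (500 mL po) 1 h before sodium pentobarbital anesthesia (30 mg/kg iv). Bladder catheter; creatinine 4 g sc; phosphate–mannitol buffer pH 7.4 infused (3.0 mL/min) throughout. […] Urine Na+ measured; response scored 0–6.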

Canis familiaris [2] = experiment: Compound administered intravenously was evaluated for salidiuretic activity measured as sodium ion excretion in Dog; Value ranges from 100-249; assay type: ADME, organism-based, Canis lupus familiaris, Urine; details: in vivo, iv; in short: as §1
Canis familiaris [3] = experiment: Compound administered intravenously at a dose of 5 mg/kg was evaluated for salidiuretic activity measured as sodium ion excretion in Dog; Value ranges from 400-599; assay type: ADME, organism-based, Canis lupus familiaris, Urine; design: dose 5 mg/kg, route intravenous; details: in vivo, iv; in short: as §1
Rattus norvegicus [4] = experiment: Evaluated for salidiuretic activity measured as sodium ion excretion in Rat, administered orally at a dose of 50 mg/kg; assay type: functional, Urine; design: unit not given beside the values; details: route oral
In short: (§2)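 Female Charles-River rats (150–170 g), overnight on sugar diet with water ad libitum. Compound dissolved in DMF, diluted with water containing Tween 80 (final 4% DMF), given po in 5.0 mL; concurrent vehicle placebo. Three rats per metabolism cage; 0–5 h urine analysed for Na+, K+, Cl-. Values: mequiv × 100 per cage, geometric means of three cages per dose; scored 0–6 by Na+.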

[5] = Evaluated for salidiuretic activity measured as sodium ion excretion in Rat, administered orally at a dose of 16.5 mg/kg; assay type: organism-based; design: dose 16.5 mg/kg; details: Urine; in short: as §2
[6] = Compound administered orally at a dose of 5 mg/kg was evaluated for salidiuretic activity measured as sodium ion excretion in Rat; assay type: organism-based; design: dose 5 mg/kg; details: Urine; in short: as §2
Rattus norvegicus [7] = experiment: Compound administered orally at a dose of 81 mg/kg was evaluated for salidiuretic activity measured as sodium ion excretion in Rat; assay type: ADME, organism-based, Urine; design: dose 81 mg/kg, route oral; unit not given beside the values; details: in vivo, po; in short: as §2
Canis familiaris [8] = experiment: Compound administered intravenously at a dose of 5 mg/kg was evaluated for salidiuretic activity measured as sodium ion excretion in Dog; Value ranges from 0-99; assay type: ADME, organism-based, Canis lupus familiaris, Urine; design: dose 5 mg/kg, route intravenous; details: in vivo, iv; in short: as §1
Rattus norvegicus [9] = experiment: Compound administered orally at a dose of 1 mg/kg was evaluated for salidiuretic activity measured as sodium ion excretion in Rat; details: in vivo, po
Canis familiaris [10] = experiment: Compound administered intravenously at a dose of 5 mg/kg was evaluated for salidiuretic activity measured as sodium ion excretion in Dog; Value ranges from 600-799; assay type: ADME, organism-based, Canis lupus familiaris, Urine; design: dose 5 mg/kg, route intravenous; unit not given beside the values; details: in vivo, iv; in short: as §1
Canis familiaris [11] = experiment: Compound administered intravenously was evaluated for salidiuretic activity measured as sodium ion excretion in Dog; Value ranges from 400-599; assay type: ADME, organism-based, Canis lupus familiaris, Urine; details: in vivo, iv; in short: as §1
Canis familiaris [12] = experiment: Oral diuretic activity was evaluated by measuring Cl- excretion in dog at 5 mg/kg after […] (0-6 hr); assay type: ADME, organism-based, Canis lupus familiaris, Urine; design: dose 5 mg/kg, route intraperitoneal; details: in vivo
Canis familiaris [13] = experiment: Oral diuretic activity was evaluated by measuring Cl- excretion in dog at 0.3 mg/kg after […] (0-6 hr); assay type: ADME, organism-based, Canis lupus familiaris, Urine; design: dose 0.3 mg/kg, route intraperitoneal; details: in vivo
Canis familiaris [14] = experiment: Oral diuretic activity was evaluated by measuring Na+ excretion in dog at 10 mg/kg after ip administration (0-6 hr); assay type: ADME, organism-based, Canis lupus familiaris, Urine; design: dose 10 mg/kg, route intraperitoneal; details: in vivo
In short: (§3)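 Spontaneous urine was pooled with bladder urine collected by catheterization at 6 h. Volume was measured and Na+, K+ and Cl− were determined by standard methods. Values are geometric means.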

Rattus norvegicus [15] = experiment: Oral diuretic activity was evaluated by measuring Cl- excretion in Rat at 27 mg/kg […] (0-5 hr); assay type: ADME, organism-based, Urine; design: dose 27 mg/kg; details: in vivo
Canis familiaris [16] = experiment: Oral diuretic activity was evaluated by measuring K+ excretion in dog at 5 mg/kg after ip administration (0-6 hr); assay type: ADME, organism-based, Canis lupus familiaris, Urine; design: dose 5 mg/kg, route intraperitoneal; details: in vivo; in short: as §3
Canis familiaris [17] = experiment: Oral diuretic activity was evaluated by measuring Na+ excretion in dog at 1 mg/kg after ip administration (0-6 hr); assay type: ADME, organism-based, Canis lupus familiaris, Urine; design: dose 1 mg/kg, route intraperitoneal; details: in vivo; in short: as §3
Rattus norvegicus [18] = experiment: Oral diuretic activity was evaluated by measuring K+ excretion in Rat at 3 mg/kg […] (0-5 hr); assay type: ADME, organism-based, Urine; design: dose 3 mg/kg
In short: (§4)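 Female Charles-River rats (150–170 g) were kept overnight on a sugar diet with water ad libitum. Test substance was dissolved in DMF and diluted with water containing Tween 80 to a final 4% DMF vehicle, then given po in 5.0 mL. Rats were housed three per metabolism cage, and 0–5 h urine was assayed for Na⁺, K⁺ and Cl⁻ alongside concurrent placebo groups. Values are mequiv × 100 per cage, geometric means of three cages per dose.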

Rattus norvegicus [19] = organism: Rattus norvegicus; experiment: Time taken for the decrease in arterial pressure was measured; assay type: functional, Artery
Rattus norvegicus [20] = experiment: Maximum fall in mean arterial blood pressure was measured in SH rats when compound was administered at 40 mg/kg perorally; assay type: functional; details: route oral
Canis familiaris [21] = experiment: Oral diuretic activity was evaluated by measuring Cl- excretion in dog at 1 mg/kg after […] (0-6 hr); assay type: ADME, organism-based, Canis lupus familiaris, Urine; design: dose 1 mg/kg, route intraperitoneal; details: in vivo
Rattus norvegicus [22] = experiment: Oral diuretic activity was evaluated by measuring K+ excretion in Rat at 27 mg/kg […] (0-5 hr); assay type: ADME, organism-based, Urine; design: dose 27 mg/kg; in short: as §4
Canis familiaris [23] = experiment: Oral diuretic activity was evaluated by measuring Na+ excretion in dog at 5 mg/kg after ip administration (0-6 hr); assay type: ADME, organism-based, Canis lupus familiaris, Urine; design: dose 5 mg/kg, route intraperitoneal; details: in vivo; in short: as §3
Canis familiaris [24] = experiment: Oral diuretic activity was evaluated by measuring Na+ excretion in dog at 0.3 mg/kg after ip administration (0-6 hr); assay type: ADME, organism-based, Canis lupus familiaris, Urine; design: dose 0.3 mg/kg, route intraperitoneal; details: in vivo; in short: as §3
Rattus norvegicus [25] = experiment: Oral diuretic activity was evaluated by measuring Cl- excretion in Rat at 3 mg/kg […] (0-5 hr); assay type: ADME, organism-based, Urine; design: dose 3 mg/kg, route intraperitoneal; details: in vivo
Rattus norvegicus [26] = experiment: Oral diuretic activity was evaluated by measuring K+ excretion in Rat at 9 mg/kg […] (0-5 hr); assay type: ADME, organism-based, Urine; design: dose 9 mg/kg; in short: as §4
Rattus norvegicus [27] = experiment: Maximum fall in mean arterial blood pressure was measured in SH rats when compound was administered at 10 mg/kg perorally; assay type: functional; details: route oral
Canis familiaris [28] = experiment: Oral diuretic activity was evaluated by measuring K+ excretion in dog at 1 mg/kg after ip administration (0-6 hr); assay type: ADME, organism-based, Canis lupus familiaris, Urine; design: dose 1 mg/kg, route intraperitoneal; details: in vivo; in short: as §3
Canis familiaris [29] = experiment: Oral diuretic activity was evaluated by measuring Cl- excretion in dog at 10 mg/kg after […] (0-6 hr); assay type: ADME, organism-based, Canis lupus familiaris, Urine; design: dose 10 mg/kg, route intraperitoneal; details: in vivo
Rattus norvegicus [30] = experiment: Oral diuretic activity was evaluated by measuring Na+ excretion in Rat at 9 mg/kg after […] (0-5 hr); assay type: ADME, organism-based, Urine; design: dose 9 mg/kg; details: in vivo, ip
In short: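 Female Charles-River rats (150–170 g) were kept overnight on a sugar diet with water ad libitum. Compound was dissolved in DMF, then diluted with water containing Tween 80 (3 drops/100 mL) to a final 4% DMF, and given po in 5.0 mL. Rats were housed three per metabolism cage. Urine from 0–5 h was analysed for Na+, K+ and Cl−, with concurrent placebo controls. Values are mequiv × 100 per cage, geometric mean of three cages per dose.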

Canis familiaris [31] = experiment: Oral diuretic activity was evaluated by measuring K+ excretion in dog at 0.3 mg/kg after […] (0-6 hr); assay type: ADME, organism-based, Canis lupus familiaris, Urine; design: dose 0.3 mg/kg, route intraperitoneal; details: in vivo
Rattus norvegicus [32] = experiment: Maximum fall in mean arterial blood pressure was measured in SH rats when compound was administered at 20 mg/kg perorally; assay type: functional; details: route oral
Canis familiaris [33] = experiment: Salidiuretic activity in dog following i.v. dosing at 5 mg/kg; assay type: functional, Canis lupus familiaris, Urine; design: unit not given beside the values; details: route intravenous
In short: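 Conditioned female mongrel dogs, postabsorptive, got a 500 mL oral water load 1 h before pentobarbital anesthesia (30 mg/kg iv). After replicate 15-min control collections, compound was given as an iv stat injection.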

Rattus norvegicus [34] = experiment: Oral diuretic activity was evaluated by measuring K+ excretion in Rat at 81 mg/kg after […] (0-5 hr); assay type: ADME, organism-based, Urine; design: dose 81 mg/kg; in short: as §4
Canis familiaris [35] = experiment: Oral diuretic activity was evaluated by measuring K+ excretion in dog at 10 mg/kg after ip administration (0-6 hr); assay type: ADME, organism-based, Canis lupus familiaris, Urine; design: dose 10 mg/kg, route intraperitoneal; details: in vivo; in short: as §3

## Cc1cc(O)c(CN)c(C)c1Cl.Cl
Canis familiaris [1]
  Diuretic activity: 100

## Cc1c(Cl)cc(C(C)C)c(O)c1CN.Cl
Canis familiaris [2]
  Diuretic activity: 100

## CC(C)Cc1cc(Cl)c(O)c(CN)c1.Cl
Canis familiaris [3]
  Diuretic activity: 400
Rattus norvegicus [4]
  Diuretic activity: 2.4
[5]
  Diuretic activity: 1.4
[6]
  Diuretic activity: 0.5

## Cc1cc(C)c(CN)c(O)c1.Cl
Rattus norvegicus [7]
  Diuretic activity: < 0.3
Canis familiaris [8]
  Diuretic activity: 0
Rattus norvegicus [9]
  Diuretic activity: 1
Rattus norvegicus [4]
  Diuretic activity: <0.2

## COc1cc(O)c(CN)c(OC)c1Cl.Cl
Canis familiaris [1]
  Diuretic activity: 100

## CSc1cc(C(C)(C)C)cc(CN)c1O.Cl
Rattus norvegicus [9]
  Diuretic activity: 0.7
Canis familiaris [10]
  Diuretic activity: 600
Rattus norvegicus [4]
  Diuretic activity: 3.6
[5]
  Diuretic activity: 3.3
[6]
  Diuretic activity: 2.6

## Cc1cc(Cl)c(O)c(CN)c1Cl.Cl
Canis familiaris [11]
  Diuretic activity: 400

## Br.Cc1c(C)c(CN)c(O)c(Cl)c1Cl
Rattus norvegicus [9]
  Diuretic activity: 0.7
Canis familiaris [10]
  Diuretic activity: 600
Rattus norvegicus [4]
  Diuretic activity: 3.6
[5]
  Diuretic activity: 3.3
[6]
  Diuretic activity: 2.6

## Cl.NCc1c(O)c(C(F)(F)F)cc(Cl)c1Cl
Canis familiaris [3]
  Diuretic activity: 400
Rattus norvegicus [4]
  Diuretic activity: 3.3
[5]
  Diuretic activity: 2.7
[6]
  Diuretic activity: 1.4

## CCc1ccc(O)c(CN)c1.Cl
Rattus norvegicus [7]
  Diuretic activity: 1.5
Canis familiaris [2]
  Diuretic activity: 100
Rattus norvegicus [4]
  Diuretic activity: 1.2
[5]
  Diuretic activity: 0.5
[6]
  Diuretic activity: 0.3

## CCOc1c(Cl)c(O)c(CN)c(OCC)c1Cl.Cl
Rattus norvegicus [7]
  Diuretic activity: 2.9
Canis familiaris [8]
  Diuretic activity: 0
Rattus norvegicus [4]
  Diuretic activity: 2.4
[5]
  Diuretic activity: 1.4
[6]
  Diuretic activity: 0.5

## CCOC(=O)c1cc(Cl)c(O)c(CN)c1.Cl
Canis familiaris [2]
  Diuretic activity: 100

## CCCC(=O)c1cc(C)c(O)c(CN)c1.Cl
Canis familiaris [2]
  Diuretic activity: 100

## NS(=O)(=O)c1cc2c(cc1Cl)NCNS2(=O)=O [HYDROCHLOROTHIAZIDE]
Canis familiaris [12]
  Diuretic activity: 26.3
Rattus norvegicus [7]
  Diuretic activity: 2.4
Canis familiaris [13]
  Diuretic activity: 8.57
Canis familiaris [14]
  Diuretic activity: 19.6
Rattus norvegicus [15]
  Diuretic activity: 1.56
Canis familiaris [16]
  Diuretic activity: 7.4
Canis familiaris [17]
  Diuretic activity: 16.4
Rattus norvegicus [18]
  Diuretic activity: 0.34
Rattus norvegicus [19]
  Duration: >8 h and 12 h
Rattus norvegicus [20]
  MAP: 26 mmHg
Canis familiaris [21]
  Diuretic activity: 22
Rattus norvegicus [22]
  Diuretic activity: 0.34
Canis familiaris [23]
  Diuretic activity: 18.8
Rattus norvegicus [4]
  Diuretic activity: 1.8
Canis familiaris [24]
  Diuretic activity: 5.4
Rattus norvegicus [25]
  Diuretic activity: 1.54
Rattus norvegicus [26]
  Diuretic activity: 0.38
Rattus norvegicus [27]
  MAP: 14 mmHg
[5]
  Diuretic activity: 0.6
[6]
  Diuretic activity: 0.4
Canis familiaris [28]
  Diuretic activity: 4.8
Canis familiaris [29]
  Diuretic activity: 22.9
Rattus norvegicus [30]
  Diuretic activity: 1.12
Canis familiaris [31]
  Diuretic activity: 1.98
Rattus norvegicus [32]
  MAP: 25 mmHg
Canis familiaris [33]
  Diuretic activity: 250
Rattus norvegicus [34]
  Diuretic activity: 0.37
Canis familiaris [35]
  Diuretic activity: 7.1

## CC1(c2cc(I)c(O)c(CN)c2)CCCC1.Cl
Canis familiaris [11]
  Diuretic activity: 400

## CCSc1cc(C(C)(C)C)cc(CN)c1O.Cl
Rattus norvegicus [7]
  Diuretic activity: 1.5
Canis familiaris [3]
  Diuretic activity: 400
Rattus norvegicus [4]
  Diuretic activity: 1.2
[5]
  Diuretic activity: 0.5
[6]
  Diuretic activity: 0.3
